Screening results (PubChem BioAssay)
Shown are actives, neighbours in structure and some others; about 1.3% of the full set was active somewhere.
Diaphorase inh: diaphorase inhibition or chemical oxidation counter-screen. diaphorase resazurin-to-resorufin fluorescence, NADH, 16 min; bacterial (C. kluyveri) enzyme, not human. inhibition, % at 20 µM. 190,000 tested, 0.69% active;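 active means primary screen inhibition at 20 µM above a set limit, cut at about 50% in these data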
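controls = No-NADH positive control and DMSO neutral control | system = Clostridium kluyveri diaphorase enzyme | timing = reaction incubation of 16 min at room temperature | signal = resorufin fluorescence 544/590 nm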
PfG6PD inh: PfG6PD (Plasmodium falciparum) enzyme inhibition; PfGluPho enzyme, NADPH resazurin-diaphorase fluorescence; inhibition, % at 20 µM; 350,000 tested, 0.78% active; AID 504690;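 active means inhibition reaching at least a set limit at 20 µM in the primary screen, cut at about 59% in these data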
G6PDH counter: L. mesenteroides G6PDH inhibition counter-screen; 200,000 tested, 0.12% active; Purified L. mesenteroides G6PDH, diaphorase/resazurin coupled fluorescence, 45 min; AID 1020; inhibition, % at 5 µM; in the data active means inhibition above about 50%
TbHK1 inh: T. brucei hexokinase 1 inhibition; recombinant TbHK1, G6PDH-coupled NADH A340; inhibition, % at 10 µM; 220,000 tested, 0.11% active; AID 1430;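 active means inhibition of 50% or more in the single-dose primary screen; inactive means inhibition below 50%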
Diaph act CS: diaphorase activation or chemical reduction counter-screen; activation factor at 20 µM; 190,000 tested, 0.005% active; Diaphorase/resazurin coupled assay, resorufin fluorescence, 16 min; hits give high values; 1 = vehicle wells, 0 = NADH-free wells; AID 1229;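 active means diaphorase activity raised at least twofold by the compound at 20 µM; inactive means activation factor below 2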
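Test system: Clostridium kluyveri diaphorase, purified enzyme. Buffer or medium: 50 mM HEPES pH 7.4 buffer plus MgCl2 and Tween 20. Also added: 0.114 mM NADH and 0.1 mM resazurin, final amounts. Dosing: compound 20 µM once, DMSO 1%. Schedule: 16 min enzyme reaction, ambient temperature. Detection: fluorescence of resorufin, 544 nm excitation, 590 nm emission.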
HKDC1 inhibitor: HKDC1 (human) hexokinase inhibition. inhibition, % at 20 µM. recombinant HKDC1, G6PDH/diaphorase resazurin coupled fluorescence. 340,000 tested, 0.16% active. AID 493160. Q2TB90;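 active means inhibition above about 35% when tested at 20 µM, limit read from the data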
Target sequence (Q2TB90 whole entry, looked up): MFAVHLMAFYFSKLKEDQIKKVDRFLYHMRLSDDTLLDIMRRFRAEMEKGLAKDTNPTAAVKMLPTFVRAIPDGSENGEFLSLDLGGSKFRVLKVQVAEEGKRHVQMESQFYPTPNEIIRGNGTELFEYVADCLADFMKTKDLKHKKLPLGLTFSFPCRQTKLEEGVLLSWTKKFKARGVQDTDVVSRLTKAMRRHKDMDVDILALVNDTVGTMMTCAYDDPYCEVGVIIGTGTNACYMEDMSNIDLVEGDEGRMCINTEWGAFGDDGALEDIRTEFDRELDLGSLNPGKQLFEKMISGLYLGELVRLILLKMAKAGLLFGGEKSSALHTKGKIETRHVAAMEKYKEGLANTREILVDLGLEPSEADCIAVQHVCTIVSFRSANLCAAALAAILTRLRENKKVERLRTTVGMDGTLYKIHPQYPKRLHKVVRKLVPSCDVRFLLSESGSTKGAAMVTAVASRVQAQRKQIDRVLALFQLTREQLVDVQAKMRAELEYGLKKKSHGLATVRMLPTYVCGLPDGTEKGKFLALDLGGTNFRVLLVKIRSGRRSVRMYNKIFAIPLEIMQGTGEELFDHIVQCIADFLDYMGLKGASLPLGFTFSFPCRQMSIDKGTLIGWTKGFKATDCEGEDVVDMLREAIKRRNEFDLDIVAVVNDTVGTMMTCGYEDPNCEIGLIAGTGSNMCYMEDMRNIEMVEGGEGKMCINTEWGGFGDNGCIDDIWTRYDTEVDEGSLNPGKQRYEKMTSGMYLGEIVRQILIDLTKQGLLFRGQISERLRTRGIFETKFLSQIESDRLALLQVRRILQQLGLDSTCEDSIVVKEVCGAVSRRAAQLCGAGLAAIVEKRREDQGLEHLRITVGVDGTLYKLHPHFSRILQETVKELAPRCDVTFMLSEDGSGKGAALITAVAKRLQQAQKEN
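Assay system – recombinant HKDC1 (HK5) hexokinase enzyme, produced in-house · Input – HKDC1 at 5 µg/mL · Reagent – glucose plus 1 mM ATP as hexokinase substrates · Timing – 90 min reaction incubation at room temperature, dark · Measured by – G6PDH/diaphorase-coupled fluorescence, 1 mM NADP, 100 µM resazurin, 525/613 nm · Benchmarks – DMSO-enzyme wells negative, buffer-substituted wells positive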
PfG6PD confirm: PfG6PD inhibition, single-dose confirmed; recombinant PfGluPho, NADPH-diaphorase-resazurin fluorescence; 2,400 tested, 34% active; AID 504753; shares compounds with PfG6PD inh; inhibition, % at 20 µM;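 active means inhibition of at least 50% at 20 µM in any single replicate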
Diaph ctr 10uM: diaphorase inhibition or oxidation at 10 uM NADPH; shares compounds with PfG6PD inh; inhibition, % at 20 µM; diaphorase-coupled resazurin reduction, fluorescence, NADPH 10 uM; 820 tested, 39% active;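 active means average inhibition reaching 50% or more with the compound at 20 µM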;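 further: resorufin red fluorescence formed as diaphorase reduces resazurin using NADPH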
Diaphorase 30uM: inhibits diaphorase or oxidizes, flagging false PfG6PD hits. shares compounds with PfG6PD inh. Diaphorase/resazurin coupled assay, resorufin fluorescence, 30 uM NADPH. inhibition, % at 20 µM. 820 tested, 29% active;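 active means inhibition averaging 50% or more, tested at 20 µM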
Large screens that a line does not name were inactive (follow-up assays come after a bar, where shown).

CC(C)CCN1C(=O)C2(OCCCO2)c2cc(Cl)ccc21	none (no result: Diaphorase inh, G6PDH counter, TbHK1 inh, Diaph act CS)
Cc1nc(NCCc2ccccc2)sc1C(=O)N(C)C	none (no result: Diaphorase inh, G6PDH counter, TbHK1 inh, Diaph act CS)
COc1ccccc1/C=N/NC(=O)c1nnn(-c2nonc2N)c1-c1cccs1	PfG6PD inh 93 (no result: Diaphorase inh, G6PDH counter, TbHK1 inh, Diaph act CS) | PfG6PD confirm 55 | Diaph ctr 10uM 85 | Diaphorase 30uM 67
Cc1noc(C(=O)Nc2sc3c(c2C#N)CCC3)c1Cl	PfG6PD inh 83 | PfG6PD confirm 52 | Diaph ctr 10uM inactive | Diaphorase 30uM inactive
COCCNc1c(-c2ccc(OC)cc2)nc2ccc(Cl)cn12	PfG6PD inh 65 | PfG6PD confirm inactive
CC(=O)n1cc([C@H]2C=C(C(=O)N3CCN(Cc4ccc5c(c4)OCO5)CC3)O[C@@H](OCc3ccc(CO)cc3)C2)c2ccccc21	none
N#Cc1cc2c([nH]c1=S)CCCCCC2	PfG6PD inh 63 | PfG6PD confirm inactive
COC(=O)[C@H](CCSC)NC(=O)c1cc2c(cn1)[nH]c1ccccc12	PfG6PD inh 80 (no result: Diaphorase inh, G6PDH counter, TbHK1 inh, Diaph act CS) | PfG6PD confirm 57 | Diaph ctr 10uM inactive | Diaphorase 30uM inactive
CCOC(=O)C(C)On1c(-c2ccc(Cl)cc2)nc2ccc([N+](=O)[O-])cc21 (stereo not given)	PfG6PD inh 76 | PfG6PD confirm inactive
CN(C)S(=O)(=O)c1ccc(Cl)c(NC(=O)C2CCN(S(=O)(=O)c3cccs3)CC2)c1	PfG6PD inh 60 (no result: Diaphorase inh, G6PDH counter, TbHK1 inh, Diaph act CS) | PfG6PD confirm inactive
Nc1ccc(N(CCO)CCO)cc1	Diaphorase inh 53, PfG6PD inh 63 | PfG6PD confirm 55 | Diaph ctr 10uM inactive | Diaphorase 30uM inactive
CCc1cccc(CC)c1NC(=S)NCC(c1cccnc1)N(C)C (stereo not given)	none
CCOc1ccc(NC(=O)CN(C)C(=O)CN2C(=O)c3ccc([N+](=O)[O-])cc3C2=O)cc1OCC	none (no result: Diaphorase inh, G6PDH counter, TbHK1 inh, Diaph act CS)
CC(=O)c1cccc(OCC(=O)c2cc(C)n(-c3cc(C)on3)c2C)c1	PfG6PD inh 117 | PfG6PD confirm 62 | Diaph ctr 10uM 62 | Diaphorase 30uM 55
CCOC(=O)CNc1c(-c2ccc(OC)cc2)nc2ccc(Cl)cn12	PfG6PD inh 74 | PfG6PD confirm inactive
COc1cccc(NC(=O)c2cnn(-c3ccccc3)c2C)c1	PfG6PD inh 63 (no result: Diaphorase inh, G6PDH counter, TbHK1 inh, Diaph act CS) | PfG6PD confirm inactive
COc1cccc(C2(c3cccc(OC)c3)CC2C(=O)Nc2ccc(F)cc2)c1 (stereo not given)	PfG6PD inh 115 | PfG6PD confirm 57 | Diaph ctr 10uM 56 | Diaphorase 30uM inactive
COC(=O)c1ccc(OCC(O)CN2CCN(C(=O)c3ccco3)CC2)c(OC)c1 (stereo not given)	none (no result: Diaphorase inh, G6PDH counter, TbHK1 inh, Diaph act CS)
O=[N+]([O-])c1ccccc1OCCOCCOc1cccc2cccnc12	none
c1ccc2c(c1)c1c(c3ccccc32)CN2CCCC2C1 (stereo not given)	PfG6PD inh 65 (no result: Diaphorase inh, G6PDH counter, TbHK1 inh, Diaph act CS) | PfG6PD confirm inactive
Cc1nn(C)c(C)c1Nc1ccc(N2C(=O)C3CC=CCC3C2=O)cc1[N+](=O)[O-] (stereo not given)	none
Cc1onc(-c2ccc(Cl)cc2Cl)c1-c1csc(N/N=C/c2ccccc2Cl)n1	none (no result: Diaphorase inh, G6PDH counter, Diaph act CS)
CN(C)S(=O)(=O)c1cccc(C(=O)Nc2cc(S(=O)(=O)N3CCOCC3)ccc2O)c1	none (no result: Diaphorase inh, G6PDH counter, TbHK1 inh, Diaph act CS)
N=c1n(CCN2CCOCC2)c2ccccc2n1CC(=O)c1ccc(Cl)c(Cl)c1	PfG6PD inh 114 | PfG6PD confirm inactive
CC(C)(C)C(=O)Nc1ccc(C(=O)CN2C(=O)NC3(CCOc4ccccc43)C2=O)cc1 (stereo not given)	none (no result: Diaphorase inh, G6PDH counter, TbHK1 inh, Diaph act CS)
O=c1c2ccc(Cl)cc2nc(-c2ccc([N+](=O)[O-])cc2)n1O	none
CS(=O)(=O)c1ccc(Cl)c(NC(=O)C2CCN(S(=O)(=O)c3cccs3)CC2)c1	none (no result: Diaphorase inh, G6PDH counter, TbHK1 inh, Diaph act CS)
CC1CCCN(C(=O)CSc2nnc3ccccn23)C1 (stereo not given)	none (no result: Diaphorase inh, G6PDH counter, TbHK1 inh, Diaph act CS)
COc1ccccc1NC(=O)Nc1sccc1-c1nc2ccccc2s1	PfG6PD inh 78 (no result: Diaphorase inh, G6PDH counter, Diaph act CS) | PfG6PD confirm inactive
